Source: ChEMBL document CHEMBL2424622, “Development of amino-pyrimidine inhibitors of c-Jun N-terminal kinase (JNK): kinase profiling guided optimization of a 1,2,3-benzotriazole lead” (Bioorg Med Chem Lett, 2013)

Columns and labels:
[1] = biological target: Mitogen-activated protein kinase 7 (Homo sapiens, UniProt Q13164); assay: Competitive binding affinity to ERK5 (unknown origin) at 10 uM in presence of ATP relative to control
[2] = biological target: T1, Ephrin type-B receptor 2 (Homo sapiens) (UniProt P29323); assay: Competitive binding affinity to EPHB2 (unknown origin) at 10 uM in presence of ATP relative to control
T1 sequence (whole entry): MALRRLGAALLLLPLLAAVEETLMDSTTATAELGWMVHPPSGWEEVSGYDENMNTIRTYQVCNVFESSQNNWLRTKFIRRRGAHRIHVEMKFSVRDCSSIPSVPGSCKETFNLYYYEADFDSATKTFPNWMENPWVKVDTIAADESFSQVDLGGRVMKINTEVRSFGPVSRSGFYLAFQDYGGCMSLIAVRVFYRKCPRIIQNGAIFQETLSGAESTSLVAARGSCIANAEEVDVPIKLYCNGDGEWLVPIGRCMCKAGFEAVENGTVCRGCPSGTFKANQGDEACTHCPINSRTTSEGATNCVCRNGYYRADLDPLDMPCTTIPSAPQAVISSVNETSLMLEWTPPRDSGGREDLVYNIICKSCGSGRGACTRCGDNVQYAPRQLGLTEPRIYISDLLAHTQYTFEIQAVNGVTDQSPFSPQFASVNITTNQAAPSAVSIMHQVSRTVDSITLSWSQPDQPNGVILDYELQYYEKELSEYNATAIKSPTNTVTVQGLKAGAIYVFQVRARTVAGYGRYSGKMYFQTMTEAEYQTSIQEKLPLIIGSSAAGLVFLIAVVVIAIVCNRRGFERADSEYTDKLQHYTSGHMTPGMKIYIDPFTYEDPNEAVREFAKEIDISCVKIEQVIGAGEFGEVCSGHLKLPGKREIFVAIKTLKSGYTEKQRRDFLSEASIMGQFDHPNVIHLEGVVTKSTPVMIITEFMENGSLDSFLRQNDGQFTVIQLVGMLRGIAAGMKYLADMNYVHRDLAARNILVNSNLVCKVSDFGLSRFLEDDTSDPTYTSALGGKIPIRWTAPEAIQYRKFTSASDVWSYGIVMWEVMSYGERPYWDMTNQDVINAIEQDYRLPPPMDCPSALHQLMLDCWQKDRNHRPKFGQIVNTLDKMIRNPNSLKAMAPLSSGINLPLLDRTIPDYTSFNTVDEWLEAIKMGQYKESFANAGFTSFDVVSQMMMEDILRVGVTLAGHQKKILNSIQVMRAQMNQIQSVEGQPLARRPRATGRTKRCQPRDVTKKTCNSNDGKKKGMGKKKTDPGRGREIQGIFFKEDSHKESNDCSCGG
How it was run: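 In vitro ATP-site competition binding assay, part of profiling against a diverse panel of 128 kinases. Each compound was tested at a single concentration of 10 µM. Kinome selectivity was summarized as S15 selectivity scores.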

[3] = species: Homo sapiens; assay: Competitive binding affinity to EGFR L747 to T751 deletion mutant, Sins mutant (unknown origin) at 10 uM in presence of ATP relative to control
[4] = biological target: T2, Serine/threonine-protein kinase Nek1 (Homo sapiens) (UniProt Q96PY6); assay: Competitive binding affinity to NEK1 (unknown origin) at 10 uM in presence of ATP relative to control
T2 sequence (whole entry): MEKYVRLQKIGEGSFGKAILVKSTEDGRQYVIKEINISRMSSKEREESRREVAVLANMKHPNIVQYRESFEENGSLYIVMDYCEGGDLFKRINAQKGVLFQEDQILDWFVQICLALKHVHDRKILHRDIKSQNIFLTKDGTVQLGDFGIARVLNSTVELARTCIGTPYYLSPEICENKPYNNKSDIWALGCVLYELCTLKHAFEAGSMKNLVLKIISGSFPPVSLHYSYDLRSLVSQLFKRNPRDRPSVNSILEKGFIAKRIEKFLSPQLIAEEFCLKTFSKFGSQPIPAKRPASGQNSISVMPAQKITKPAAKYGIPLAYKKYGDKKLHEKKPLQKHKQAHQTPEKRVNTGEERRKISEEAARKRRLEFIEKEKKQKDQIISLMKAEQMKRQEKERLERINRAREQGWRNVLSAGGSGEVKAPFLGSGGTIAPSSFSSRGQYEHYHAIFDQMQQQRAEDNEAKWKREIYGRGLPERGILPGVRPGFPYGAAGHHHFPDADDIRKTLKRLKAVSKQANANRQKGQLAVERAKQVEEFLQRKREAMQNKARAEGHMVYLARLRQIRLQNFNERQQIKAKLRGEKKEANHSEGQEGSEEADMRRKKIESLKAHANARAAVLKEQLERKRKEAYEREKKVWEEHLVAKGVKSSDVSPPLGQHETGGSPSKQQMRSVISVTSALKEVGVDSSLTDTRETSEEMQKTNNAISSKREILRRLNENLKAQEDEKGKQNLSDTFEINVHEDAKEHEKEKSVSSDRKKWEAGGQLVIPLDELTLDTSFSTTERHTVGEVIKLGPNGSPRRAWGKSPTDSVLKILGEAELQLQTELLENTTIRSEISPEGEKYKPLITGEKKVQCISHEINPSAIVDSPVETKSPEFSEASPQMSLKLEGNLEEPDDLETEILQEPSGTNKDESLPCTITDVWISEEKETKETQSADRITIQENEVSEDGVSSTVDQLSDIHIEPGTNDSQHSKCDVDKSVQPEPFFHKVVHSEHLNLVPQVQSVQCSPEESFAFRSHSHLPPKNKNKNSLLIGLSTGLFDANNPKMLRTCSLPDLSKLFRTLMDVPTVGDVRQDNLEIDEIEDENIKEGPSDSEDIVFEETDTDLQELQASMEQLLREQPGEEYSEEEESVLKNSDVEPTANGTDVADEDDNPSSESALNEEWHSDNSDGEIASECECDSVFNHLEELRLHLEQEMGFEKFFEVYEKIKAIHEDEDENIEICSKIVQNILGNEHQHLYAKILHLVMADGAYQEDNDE

Chain of Mitogen-activated protein kinase 7 (Q13164 2-816 limits assumed): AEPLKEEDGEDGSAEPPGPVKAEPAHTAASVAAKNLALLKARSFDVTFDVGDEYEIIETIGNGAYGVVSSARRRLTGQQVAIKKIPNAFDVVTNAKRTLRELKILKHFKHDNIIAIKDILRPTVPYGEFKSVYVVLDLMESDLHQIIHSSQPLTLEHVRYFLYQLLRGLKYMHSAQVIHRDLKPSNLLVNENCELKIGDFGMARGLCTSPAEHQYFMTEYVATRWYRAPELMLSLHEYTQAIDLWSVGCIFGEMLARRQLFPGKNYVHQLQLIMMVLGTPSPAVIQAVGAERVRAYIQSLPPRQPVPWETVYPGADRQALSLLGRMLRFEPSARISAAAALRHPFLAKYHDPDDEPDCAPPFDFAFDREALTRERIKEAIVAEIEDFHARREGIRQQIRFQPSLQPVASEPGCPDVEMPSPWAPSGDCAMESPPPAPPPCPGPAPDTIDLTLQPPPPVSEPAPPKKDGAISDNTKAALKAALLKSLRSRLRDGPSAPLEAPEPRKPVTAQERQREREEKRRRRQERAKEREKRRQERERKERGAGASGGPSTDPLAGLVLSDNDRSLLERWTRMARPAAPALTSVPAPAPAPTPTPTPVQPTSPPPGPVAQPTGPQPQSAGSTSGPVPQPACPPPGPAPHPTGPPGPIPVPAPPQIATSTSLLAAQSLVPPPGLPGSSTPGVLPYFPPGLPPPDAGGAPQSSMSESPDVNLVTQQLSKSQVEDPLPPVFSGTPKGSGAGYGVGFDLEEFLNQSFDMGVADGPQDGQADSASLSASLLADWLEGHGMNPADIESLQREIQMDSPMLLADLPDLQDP

Structure (SMILES)	inhibition [1] [%]	inhibition [2] [%]	inhibition [3] [%]	inhibition [4] [%]
O[C@H]1CC[C@H](Nc2nccc(-n3ccc4ccccc43)n2)CC1	< 50	< 50	< 50	84
O[C@H]1CC[C@H](Nc2nccc(-n3nnc4ccccc43)n2)CC1	100	< 50	< 50	98
CS(=O)(=O)CCCOc1cccc2c1ccn2-c1ccnc(N[C@H]2CC[C@H](C(=O)N3CCC(O)CC3)CC2)n1	> 85			> 85

The remaining lines, values ahead:

inhibition [1] [%]	inhibition [2] [%]	inhibition [3] [%]	inhibition [4] [%]	Structure (SMILES)
79	< 50	< 50	96	O[C@H]1CC[C@H](Nc2nccc(-n3ncc4ccccc43)n2)CC1
	< 50	< 50		O[C@H]1CC[C@H](Nc2nccc(-c3n[nH]c4ccccc34)n2)CC1
